# Only some compounds are listed: those with a hit (about 2.9% of all), similar ones and a draw of the others.
# SENP8 block-1 = inhibitors of human SENP8 protease | Q96LD8 | purified SENP8, Z-RLRGG-aminoluciferin cleavage, luminescence | inhibition, % at 10 µM | 1.2% of 330,000 active | AID 2540; in the data active means inhibition above about 50%
# SENP6 inh = inhibitors of human SENP6 protease | inhibition, % at 10 µM | 1.8% of 330,000 active | Recombinant SENP6 catalytic domain, aminoluciferin luminescence;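 active means inhibition above about 50% at the single tested dose, limit read from the data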;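 further: plate controls were DMSO wells with enzyme for no effect and DMSO wells lacking enzyme for full effect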
# Target sequence (Q9GZR1 628-1112 limits assumed): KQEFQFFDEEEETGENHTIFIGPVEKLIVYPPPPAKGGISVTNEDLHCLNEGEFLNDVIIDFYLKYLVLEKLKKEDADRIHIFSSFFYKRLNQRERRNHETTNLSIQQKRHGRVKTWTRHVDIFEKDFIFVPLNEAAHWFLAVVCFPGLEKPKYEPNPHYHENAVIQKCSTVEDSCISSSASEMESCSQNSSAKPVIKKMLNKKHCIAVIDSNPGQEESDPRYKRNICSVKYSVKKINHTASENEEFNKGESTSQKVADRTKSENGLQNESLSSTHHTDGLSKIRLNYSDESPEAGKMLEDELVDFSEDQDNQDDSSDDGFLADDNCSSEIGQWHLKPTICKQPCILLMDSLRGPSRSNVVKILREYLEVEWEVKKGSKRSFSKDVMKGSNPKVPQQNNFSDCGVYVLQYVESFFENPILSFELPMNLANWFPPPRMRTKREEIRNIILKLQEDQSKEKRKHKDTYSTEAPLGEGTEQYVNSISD
# HSP90 refold inh = blocks HSP90-mediated luciferase refolding in reticulocyte lysate; Rabbit reticulocyte lysate, luciferase refolding luminescence, 3 h; inhibition, % at 5.6 µM; 0.91% of 290,000 active; AID 1789;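 active means inhibition above the screen-wide mean plus 3 SD, computed separately per campaign, cut at about 16% in these data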;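 further: 0% = DMSO wells and 100% = 60 µM geldanamycin wells; inhibitors lower the luminescence because luciferase stays unfolded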
# SENP8 block-2 = SENP8 (human) protease inhibition; inhibition, % at 20 µM; recombinant SENP8, Nedd8 substrate fluorescence; AID 602440; 0.64% of 360,000 active; Q96LD8; in the data active means inhibition mostly above about 40%, no sharp cut-off; inactive means mostly below about 27%
# SENP7 inh = SENP7 protease inhibition; inhibition, % at 5 µM; recombinant SENP7, Z-RLRGG-aminoluciferin luminescence, 40 min; AID 434973; 1.5% of 330,000 active;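 active means inhibition above about 50% at the single test dose, limit read from the data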;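 further: plate controls were DMSO with enzyme for no effect and no enzyme buffer wells for full effect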
# SENP1 inh = inhibitors of human SENP1 SUMO protease catalytic domain; inhibition, % at 10 µM; AID 624204; recombinant SENP1 catalytic domain, CyPet-SUMO1-YPet FRET cleavage; 0.21% of 360,000 active; Q9P0U3;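 active means inhibition at least 30% at 10 µM, raw YFP signal under a set limit, fluorescence ratio 0.5 to 1.5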;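 further: 0% = enzyme with DMSO and 100% = no enzyme wells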
# Target sequence (Q9P0U3 419-644 limits assumed): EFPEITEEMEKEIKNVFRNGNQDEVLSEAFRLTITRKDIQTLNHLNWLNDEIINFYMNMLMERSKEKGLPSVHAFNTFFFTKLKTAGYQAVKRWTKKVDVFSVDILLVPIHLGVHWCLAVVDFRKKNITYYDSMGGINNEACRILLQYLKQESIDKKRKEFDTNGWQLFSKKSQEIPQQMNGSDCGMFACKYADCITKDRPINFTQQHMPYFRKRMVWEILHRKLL
#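 Assay system: hSENP1 catalytic domain, recombinant. Amount: SENP1 enzyme, 20 pM final. Schedule: 50 min reaction, RT, dark. Technique: FRET, CFP and YFP emission. Control set: no-enzyme wells low, DMSO-plus-enzyme wells high control.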
# SENP1 inh conf = SENP1 (human) inhibition, single concentration confirmation | AID 651678 | inhibition, % at 10 µM | shares compounds with SENP1 inh | recombinant SENP1, CyPet-SUMO1-YPet FRET cleavage | 34% of 520 active; in the data active means inhibition mostly above about 35%, no sharp cut-off; inactive means mostly below about 32%;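 further: 0% = enzyme with DMSO and 100% = no enzyme control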
# SENP1 kinetic = SENP1 (human) inhibition, kinetic confirmation; shares compounds with SENP1 inh; recombinant SENP1, CyPet-SUMO1-YPet FRET kinetic cleavage; inhibition, % at 10 µM; 26% of 520 active; AID 651690; in the data active means inhibition mostly above about 32%, no sharp cut-off; inactive means mostly below about 29%;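 further: 0% = DMSO with enzyme and 100% = no enzyme substrate only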
# Numbers without * were called inactive; . = not tested or not shown; ! = not confirmed by another sample.
SMILES,SENP8 block-1,SENP6 inh,HSP90 refold inh,SENP8 block-2,SENP7 inh,SENP1 inh,SENP1 inh conf,SENP1 kinetic
Cc1cnc(C(=O)Nc2ccccc2-c2ccc(C)o2)cn1,6.5,5.2,0.2,9.7,-0.6,39.6*,-11.6,-2.1
Nc1ccc2c(c1)C(=NO)c1cc([N+](=O)[O-])ccc1-2,.,.,.,34.2,.,82.6*,86.4*,46.5*
Cc1ccc2nc3sc(C(=O)NCc4ccco4)c(N)c3cc2c1,-8.3,-2.3,1.8,-43.5,-1.2,34.3*,110.2*,71.2*
O=C1S/C(=C\c2ccc(O)c([N+](=O)[O-])c2)C(=O)N1c1ccccc1Cl,-8.3,-8.0,-6.5,28.2,-9.0,3.1,.,.
Cc1ccc2c(c1)C(=C(C#N)C#N)CCN2,.,.,.,-23.6,.,36.0*,51.5*,32.7*
CCOC(=O)C1=C(C)NC(C)=C(C(=O)OCC)C1C(=O)OCC(=O)N1CCOCC1,9.5,-2.3,.,-356.0,-2.9,-7.3,.,.
COc1cc(Br)c(/C=C/c2ccc3cccc(O)c3n2)cc1OC,-8.7,11.1,0.8,-38.9,5.4,0.2,.,.
CCCc1cc(=O)oc2cc(OCC(=O)NC3CCN(Cc4ccccc4)CC3)ccc12,3.2,0.6,-1.3,-116.9,2.0,-2.1,.,.
COc1ccc(C(=O)Nc2cnccn2)cc1[N+](=O)[O-],0.9,-17.9,4.4,13.0,4.7,1.4,.,.
COc1cc(/C=C2\SC(=S)N(N3CCOCC3)C2=O)ccc1O,3.0,-6.8,2.3,31.4,2.8,52.7*,15.2,11.2
Cc1ccc(NC(=O)Nc2ccc3c(c2)CCC3)cc1C,-5.7,-8.3,-2.2,2.3,-13.9,-1.0,.,.
CC(=O)N1CCN(S(=O)(=O)c2cccc(C(=O)NCCC3=CCCCC3)c2)CC1,-7.4,-16.5,.,12.6,-14.5,-0.8,.,.
C=CCOc1ccc(/C=C2\SC(=S)N(N3CCOCC3)C2=O)cc1,5.1,14.7,0.2,30.3,5.5,0.2,.,.
O=[N+]([O-])c1ccc2[nH]c(O)c(N=Nc3ccc(F)cc3)c2c1,-19.5,-27.0,0.1,35.8,-8.7,55.8*,9.8,4.8
Clc1cccc(Cl)c1C[n+]1ccc2ccccc2c1,-12.4,-3.4,-1.1,-43.6,3.6,67.6*,6.7,13.4
Cc1ccnn1-c1ccc(C(=O)OCC(=O)Nc2ccc(F)cc2)cc1,-10.1,9.3,.,21.5,7.0,0.2,.,.
Cc1cc(C(=O)Nc2ccncc2)c(C)o1,.,.,.,14.4,.,-1.1,.,.
O=C(C[n+]1ccc(C(=O)c2ccccc2)cc1)Nc1cccc([N+](=O)[O-])c1,.,.,.,15.6,.,-7.1,.,.
COc1ccc(N=Nc2nc3cc(Br)c(Br)cc3n2C)c(OC)c1,.,.,0.9,10.7,.,61.0*,31.9,43.6*
O=C(Nc1cc2c(cc1Cl)-c1ccc([N+](=O)[O-])cc1C2=NO)C(F)(F)F,.,.,.,12.6,.,84.8*,57.0*,36.3*
COc1ccc(/C=C/C(=O)Nc2ccc(OC)cc2[N+](=O)[O-])cc1,-3.7,-24.6,3.4,24.9,6.6,64.1*,35.7,26.6
Cc1ccc(/C=C/C(=O)NCCc2cccc(Cl)c2)o1,-7.8,-21.9,3.4,-15.2,-7.2,-20.4,.,.
O=C(NCC1CCCO1)c1sc(=S)n2c1[nH]c(=O)c1ccc(C(=O)N3CCCCC3)cc12 (stereo not drawn),3.2,-2.0,-3.2,17.3,-3.3,30.6*,41.9*,19.1
CCOc1ccc(OCCC(=O)OCC(=O)N2CCN(S(=O)(=O)c3ccc(Cl)cc3)CC2)cc1,-11.5,-6.0,5.3,5.5,-10.3,1.0,.,.
CCCc1cc(=O)oc2cc(OCC(=O)NCCCN3CCOCC3)ccc12,5.4,6.0,-3.2,-82.6,1.0,3.0,.,.
SMILES,SENP8 block-1,SENP6 inh,HSP90 refold inh,SENP8 block-2,SENP7 inh,SENP1 inh,SENP1 inh conf,SENP1 kinetic
CCn1cc(C(=O)O)c(=O)c2cc(F)c(N/N=C/c3ccccc3[N+](=O)[O-])cc21,-4.2,-6.1,3.0,14.3,2.3,33.5*,-4.3,0.0
O=C(Cc1n[nH]c(=O)[nH]c1=O)N/N=C/c1c(O)ccc2ccccc12,-2.8,-3.9,-4.5,-16.5,0.6,38.6*,-18.4,20.9
CN1Cc2c(N)cccc2C(c2ccccc2)C1 (stereo not drawn),0.7,5.5,-1.0,29.7,6.7,74.1*!,67.0*,44.8*
O=C(N1CCOCC1)N1CCC(n2nnc3cc(F)ccc32)CC1,4.3,31.5,3.0,15.6,-2.0,30.2*,28.9,13.9
CC(C)(C)OC(=O)N1CCN(C(=O)c2[nH]cnc2C(=O)Nc2nccs2)CC1,0.0,-15.5,.,14.2,-8.5,0.4,.,.
CCN(CC)S(=O)(=O)c1cc([N+](=O)[O-])ccc1N=Nc1c(O)[nH]c2ccccc12,.,.,-0.4,42.9*,.,46.3*,3.6,3.4
Cc1[nH]n(C(N)=S)c(=O)c1N=Nc1ccc(S(=O)(=O)N2CCCC2)cc1,7.9,40.8,6.6,22.3,16.4,5.3,.,.
O=C(O)c1ccc(N/N=C/c2cccc3nccnc23)cc1,-1.6,13.6,8.4,32.5,4.8,53.4*,46.4*,38.9*
Cc1ccc2[nH]c(O)c(N=Nc3ccccc3[N+](=O)[O-])c2c1,.,.,.,22.9,.,2.3,.,.
COc1ccc(OC)c(/C=C2\SC(=S)N(N3CCOCC3)C2=O)c1,-4.0,-25.8,-0.8,29.6,1.1,38.5*,2.8,0.5
Cc1nn(Cc2c(F)c(F)c(F)c(F)c2F)c(C)c1NC(=O)c1cccc(COc2ccc(Cl)cc2)c1,-15.5,-6.5,1.9,5.5,-11.2,1.3,.,.
CCN(CC)c1ccc(C(=O)NNC(=O)CNC(=O)c2ccco2)cc1,-1.2,-10.6,.,-9.0,1.3,-3.9,.,.
Nc1c2c(nc3cccc(Cl)c13)N(c1ccccc1)CC2,-11.1,-22.2,0.3,-40.1,-2.6,55.0*,-12.0,-3.4
O=[N+]([O-])c1cccc(/C=C/c2nc(C=Nc3ccccc3)c(O)o2)c1,-3.2,-1.6,4.5,4.0,-7.5,32.9*,17.1,18.4
CCOC(=O)C(CCCCP(=O)(c1ccccc1)c1ccccc1)(NC(C)=O)C(=O)OCC,-3.8,-7.5,6.1,0.4,0.4,1.9,.,.
COc1ccccc1N1C(=O)S/C(=C\c2ccc(C)s2)C1=O,-1.1,3.3,0.1,18.9,-2.7,39.8*,13.2,13.8
N=c1oc2ccc(Cl)cc2cc1C(=O)Nc1ccc(F)cc1,-4.2,-20.5,-3.7,4.1,-12.9,24.5,.,.
O=C(C1=C(Nc2ccccc2)c2ccccc2S(=O)(=O)N1)c1ccccc1,-8.7,-19.1,6.2,27.1,-1.4,48.6*,21.6,24.1
O=C(NCCCN1CCN(c2ccccc2F)CC1)Nc1ccc(F)cc1,-4.4,-6.0,1.0,8.1,-4.2,1.8,.,.
CC(C)C(=O)Nc1nnc(COc2ccc(Cl)cc2)s1,-2.4,-9.0,3.1,4.3,-6.2,45.7*,-6.8,-7.2
COc1ccc(C(=O)N/N=C/c2sc3ccccc3c2O)cc1,.,.,14.7,-220.1,.,-25.9,.,.
C/C(=N\NC(=O)c1c(Br)c(C)nn1C)c1ccc(NC(=O)c2ccoc2C)cc1,1.2,16.2,-0.2,3.1,3.3,1.1,.,.

# Source: PubChem BioAssay (several laboratories)
